Key:
Trypsin = Trypsin (Homo sapiens, UniProt P07477+P07478+P35030); experiment: Inhibition of trypsin (unknown origin) using S-2222 as substrate incubated for 15 mins prior to substrate addition measured every 10 secs by spectrophotometric analysis; type: protein assay
Method in brief: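 Trypsin at 0.5 nkat/mL final with S-2222 at 50 and 100 µM final. Inhibitor 0.5–100 µM, diluted from 10 mM DMSO stocks, preincubated 15 min at 25 °C with enzyme in HBSA buffer before substrate; absorbance at 405 nm every 10 s. Triplicate at three inhibitor and two substrate levels; Ki from initial rates (Cheng–Prusoff), averaged.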

Prothrombin = Prothrombin (Homo sapiens, UniProt P00734); experiment: Inhibition of thrombin (unknown origin) using S-2238 as substrate incubated for 15 mins prior to substrate addition measured every 10 secs by spectrophotometric analysis
[1] = biological target: Integrin alpha-IIb/beta-3 (Homo sapiens, UniProt P05106+P08514); experiment: Displacement of biotinylated fibrinogen from human glycoprotein 2b/3a receptor after 2 hrs by chemiluminescence assay; type: protein-complex assay
Method in brief: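 Solid-phase competitive binding: purified human GPIIb/IIIa coated overnight at 4 °C in Tris buffer pH 7.4 with 1 mM Ca2+, Mg2+, Mn2+; blocked with 1% BSA. Serially diluted inhibitor plus biotinylated human fibrinogen, 2 h rt; peroxidase anti-biotin antibody 1 h, chemiluminescent read.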

Coagulation factor X = Coagulation factor X (Homo sapiens, UniProt P00742); experiment: Inhibition of F10a (unknown origin) using S-2222 as substrate incubated for 15 mins prior to substrate addition measured every 10 secs by spectrophotometric analysis
Method in brief: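 Inhibitor 0.5–100 µM (from 10 mM DMSO stocks) preincubated with enzyme in HBSA buffer 15 min, 25 °C; A405 read every 10 s. Triplicate, three inhibitor × two substrate concentrations; Ki from initial linear rates via Cheng–Prusoff, averaged.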

Integrin alpha-IIb/beta-3, sequence (P05106 27-788 limits assumed): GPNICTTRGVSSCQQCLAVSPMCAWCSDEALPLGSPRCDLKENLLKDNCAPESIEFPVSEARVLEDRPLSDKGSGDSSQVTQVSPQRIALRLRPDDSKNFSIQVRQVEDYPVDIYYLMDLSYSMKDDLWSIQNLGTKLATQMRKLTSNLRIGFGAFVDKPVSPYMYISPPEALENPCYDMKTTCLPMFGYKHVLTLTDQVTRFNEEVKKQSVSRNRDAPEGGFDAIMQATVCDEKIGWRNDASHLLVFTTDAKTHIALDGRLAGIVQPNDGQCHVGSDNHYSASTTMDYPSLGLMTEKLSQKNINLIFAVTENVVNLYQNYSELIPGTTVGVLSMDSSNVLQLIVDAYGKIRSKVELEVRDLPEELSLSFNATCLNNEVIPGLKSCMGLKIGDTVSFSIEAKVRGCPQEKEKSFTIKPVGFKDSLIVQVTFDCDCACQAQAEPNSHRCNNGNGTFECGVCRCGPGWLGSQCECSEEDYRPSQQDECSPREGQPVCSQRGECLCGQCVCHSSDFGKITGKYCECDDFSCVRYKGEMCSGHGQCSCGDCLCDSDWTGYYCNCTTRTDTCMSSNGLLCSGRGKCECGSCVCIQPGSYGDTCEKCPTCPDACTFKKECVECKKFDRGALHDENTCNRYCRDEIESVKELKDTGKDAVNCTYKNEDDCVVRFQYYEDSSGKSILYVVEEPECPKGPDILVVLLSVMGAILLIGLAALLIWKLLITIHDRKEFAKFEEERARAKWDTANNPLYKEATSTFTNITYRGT
Integrin alpha-IIb/beta-3, sequence (P08514 32-887 limits assumed): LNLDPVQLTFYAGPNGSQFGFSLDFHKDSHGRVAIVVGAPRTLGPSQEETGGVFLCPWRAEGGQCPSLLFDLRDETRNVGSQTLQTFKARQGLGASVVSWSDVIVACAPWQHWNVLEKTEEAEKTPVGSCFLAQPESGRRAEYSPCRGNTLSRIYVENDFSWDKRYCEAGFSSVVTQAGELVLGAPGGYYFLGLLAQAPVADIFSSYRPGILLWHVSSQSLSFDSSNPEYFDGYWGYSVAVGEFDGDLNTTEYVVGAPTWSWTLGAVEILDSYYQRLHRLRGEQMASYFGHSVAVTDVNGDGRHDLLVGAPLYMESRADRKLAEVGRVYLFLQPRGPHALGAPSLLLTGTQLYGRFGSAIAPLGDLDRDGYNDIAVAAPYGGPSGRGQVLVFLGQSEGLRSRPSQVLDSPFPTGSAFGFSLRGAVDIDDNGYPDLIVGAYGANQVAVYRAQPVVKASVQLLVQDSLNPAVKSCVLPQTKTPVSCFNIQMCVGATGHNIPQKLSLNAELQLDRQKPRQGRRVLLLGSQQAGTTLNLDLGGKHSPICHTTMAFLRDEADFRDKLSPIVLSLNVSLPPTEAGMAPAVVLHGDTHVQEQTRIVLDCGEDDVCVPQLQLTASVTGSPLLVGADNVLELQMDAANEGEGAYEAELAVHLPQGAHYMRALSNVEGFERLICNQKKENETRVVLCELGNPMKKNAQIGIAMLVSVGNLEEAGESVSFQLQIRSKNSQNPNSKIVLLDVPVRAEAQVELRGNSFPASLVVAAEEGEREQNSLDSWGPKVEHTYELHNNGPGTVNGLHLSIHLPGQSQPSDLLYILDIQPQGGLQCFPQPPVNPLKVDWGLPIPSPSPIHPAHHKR
Integrin alpha-IIb/beta-3, sequence (P08514 891-1039 limits assumed): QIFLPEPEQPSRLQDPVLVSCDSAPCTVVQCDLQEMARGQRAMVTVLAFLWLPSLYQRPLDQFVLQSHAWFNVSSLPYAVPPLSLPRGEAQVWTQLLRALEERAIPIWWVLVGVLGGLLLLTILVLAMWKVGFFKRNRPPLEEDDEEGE
Coagulation factor X, sequence (P00742 41-179 limits assumed): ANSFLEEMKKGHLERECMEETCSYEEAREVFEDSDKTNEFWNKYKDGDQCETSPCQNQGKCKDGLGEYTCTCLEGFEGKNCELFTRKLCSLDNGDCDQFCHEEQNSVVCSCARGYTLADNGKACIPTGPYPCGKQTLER
Coagulation factor X, sequence (P00742 235-488 limits assumed): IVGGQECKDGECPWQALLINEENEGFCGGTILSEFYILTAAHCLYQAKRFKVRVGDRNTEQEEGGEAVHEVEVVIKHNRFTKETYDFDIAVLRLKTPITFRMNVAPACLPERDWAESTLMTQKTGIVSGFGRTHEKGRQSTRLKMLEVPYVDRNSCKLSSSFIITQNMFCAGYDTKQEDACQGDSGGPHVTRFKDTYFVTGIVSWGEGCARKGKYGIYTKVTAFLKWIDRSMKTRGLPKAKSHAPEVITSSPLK

SMILES | Ki (Trypsin) | Ki (Prothrombin) | IC50 [1] | Ki (Coagulation factor X)
O=C(O)C1CCN(c2ccc(N3C[C@@H](CNCc4ccc(-c5noc(=O)[nH]5)cc4)OC3=O)cc2)CC1 | > 100 µM | > 100 µM | 0.26 µM | 94.8 µM
Nc1ncc(C(=O)NC[C@H]2CN(c3ccc(N4CCC(C(=O)O)CC4)cc3)C(=O)O2)s1.O=C(O)C(F)(F)F | > 100 µM | > 100 µM | 78.4 µM | 48.8 µM
CCOC(=O)C1CCN(c2ccc(N3C[C@@H](CNC(=O)c4cnc(N)s4)OC3=O)cc2)CC1.O=C(O)C(F)(F)F | > 100 µM | > 100 µM | > 300 µM | 111 µM
CCOC(=O)C1CCN(c2ccc(N3C[C@H](CNC(=O)c4ccc(Cl)c(N)c4)OC3=O)cc2)CC1 | > 100 µM | > 100 µM | > 300 µM | 10.8 µM
O=C(NC[C@@H]1CN(c2ccc(N3CCC(C(=O)O)CC3)cc2)C(=O)O1)c1ccc(-c2noc(=O)[nH]2)cc1 | > 100 µM | > 100 µM | 0.87 µM | > 100 µM
CC(=O)O.CCOC(=O)C1CCN(c2ccc(N3C[C@H](CNC(=O)c4ccc(C(=N)N)cc4)OC3=O)cc2)CC1 | 5.65 µM | > 100 µM | 14 µM | > 100 µM
Nc1ncc(C(=O)NC[C@H]2CN(c3ccc(N4CCCC(C(=O)O)C4)cc3)C(=O)O2)s1.O=C(O)C(F)(F)F (stereo partly specified) | > 100 µM | > 100 µM | > 300 µM | 47.5 µM
CC(=O)O.N=C(N)c1ccc(CNC[C@H]2CN(c3ccc(N4CCC(C(=O)O)CC4)cc3)C(=O)O2)cc1 | 17.8 µM | 53 µM | 2.2 µM | 54.1 µM
CC(=O)O.N=C(N)c1ccc(C(=O)NC[C@@H]2CN(c3ccc(N4CCC(C(=O)O)CC4)cc3)C(=O)O2)cc1 | 3.79 µM | > 100 µM | 4.7 µM | 62.9 µM
Nc1ncc(C(=O)NC[C@@H]2CN(c3ccc(N4CCC(C(=O)O)CC4)cc3)C(=O)O2)s1.O=C(O)C(F)(F)F | > 100 µM | > 100 µM | 16.8 µM | 88.2 µM
CC(=O)O.CCOC(=O)C1CCN(c2ccc(N3C[C@H](CNCc4ccc(C(=N)N)cc4)OC3=O)cc2)CC1 | 2.17 µM | > 100 µM | 55 µM | 34.3 µM
O=C(NC[C@H]1CN(c2ccc(N3CCC(C(=O)O)CC3)cc2)C(=O)O1)c1ccc(Cl)c(-c2noc(=O)[nH]2)c1 | > 100 µM | > 100 µM | 15.3 µM | 89.7 µM
CCOC(=O)C1CCN(c2ccc(N3C[C@@H](CNC(=O)c4ccc(Cl)c(N)c4)OC3=O)cc2)CC1 | > 100 µM | > 100 µM | > 300 µM | 82.3 µM
CC1(C(=O)O)CCCN(c2ccc(N3C[C@H](CNC(=O)c4cnc(N)s4)OC3=O)cc2)C1=O.O=C(O)C(F)(F)F (stereo partly specified) | > 100 µM | > 100 µM | > 300 µM | 11.2 µM
CC(=O)O.CCOC(=O)C1CCN(c2ccc(N3C[C@@H](CNC(=O)c4ccc(C(=N)N)cc4)OC3=O)cc2)CC1 | 3.06 µM | > 100 µM | 96 µM | > 100 µM
O=C(NC[C@@H]1CN(c2ccc(N3CCC(C(=O)O)CC3)cc2)C(=O)O1)c1ccc(Cl)s1 | – | – | > 300 µM | –
CCOC(=O)C1CCN(c2ccc(N3C[C@H](CNC(=O)c4cnc(N)s4)OC3=O)cc2)CC1.O=C(O)C(F)(F)F | > 100 µM | > 100 µM | > 300 µM | 54.4 µM
O=C(O)C1CCN(c2ccc(N3C[C@H](CNCc4ccc(-c5noc(=O)[nH]5)cc4)OC3=O)cc2)CC1 | > 100 µM | > 100 µM | 0.89 µM | > 100 µM
CC(=O)O.CCOC(=O)C1CCN(c2ccc(N3C[C@@H](CNCc4ccc(C(=N)N)cc4)OC3=O)cc2)CC1 | 6.59 µM | > 100 µM | 35 µM | 25.6 µM
Nc1cc(C(=O)NC[C@@H]2CN(c3ccc(N4CCC(C(=O)O)CC4)cc3)C(=O)O2)ccc1Cl | > 100 µM | > 100 µM | 12.8 µM | 57.7 µM
CCOC(=O)C1CCCCN1c1ccc(N2C[C@H](CNC(=O)c3cnc(N)s3)OC2=O)cc1.O=C(O)C(F)(F)F (stereo partly specified) | > 100 µM | > 100 µM | > 300 µM | 28.7 µM
CCOC(=O)C1CCN(c2ccc(N3C[C@H](CNC(=O)c4cnc(N)s4)OC3=O)cc2)C(=O)C1.O=C(O)C(F)(F)F (stereo partly specified) | > 100 µM | > 100 µM | > 300 µM | 38.2 µM
O=C(NC[C@H]1CN(c2ccc(N3CCC(C(=O)O)CC3)cc2)C(=O)O1)c1ccc(-c2noc(=O)[nH]2)cc1 | > 100 µM | > 100 µM | 16 µM | > 100 µM
Nc1cc(C(=O)NC[C@H]2CN(c3ccc(N4CCC(C(=O)O)CC4)cc3)C(=O)O2)ccc1Cl | > 100 µM | > 100 µM | 25.8 µM | 37 µM
CC(=O)O.N=C(N)c1ccc(C(=O)NC[C@H]2CN(c3ccc(N4CCC(C(=O)O)CC4)cc3)C(=O)O2)cc1 | 8.95 µM | > 100 µM | 12 µM | 43 µM
CCOC(=O)C1CCCN(c2ccc(N3C[C@H](CNC(=O)c4cnc(N)s4)OC3=O)cc2)C1.O=C(O)C(F)(F)F (stereo partly specified) | > 100 µM | > 100 µM | > 300 µM | 49.3 µM
O=C(NC[C@H]1CN(c2ccc(N3CCC(C(=O)O)CC3)cc2)C(=O)O1)c1ccc(Cl)s1 | – | – | > 300 µM | –
CCOC(=O)C1(C)CCCN(c2ccc(N3C[C@H](CNC(=O)c4cnc(N)s4)OC3=O)cc2)C1=O.O=C(O)C(F)(F)F (stereo partly specified) | > 100 µM | > 100 µM | > 300 µM | 55.6 µM

From ChEMBL document CHEMBL2390916, “Low molecular weight dual inhibitors of factor Xa and fibrinogen binding to GPIIb/IIIa with highly overlapped pharmacophores” (Eur J Med Chem, 2013)
